The record followed here is ChEMBL document CHEMBL2150886, “Synthesis of [3β-acetoxy-urs-12-en-28-oyl]-1-monoglyceride and investigation on its anti tumor effects against BGC-823” (Bioorg Med Chem, 2011).

In data set [1] the test system is Mus musculus. Briefly: Toxicity in human BGC823 cells xenografted nude mouse assessed as body weight changes at 6 mg/kg, iv treated 4 times on day 1, 4, 7 and 10 post tumor implant (reference value: 20.54 +/- 1.45 grams). It counts as organism-based, BGC-823. More on the design: dose 6 mg/kg, route intravenous. Conditions: in vivo. A digest of the protocol: (§1)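 Nude mice (male, 5 weeks, 18–22 g) carried subcutaneous BGC-823 xenografts from 1 × 10⁷ cells. Dosing started at about 200 mm³ tumour volume, with eight mice per group. Each dose was 0.2 mL given iv; the saline control received 0.9% saline. Body weight was recorded on days 1, 4, 7, 10, 13 and 16 of treatment and reported as mean ± SD, n = 8.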

Data set [2] can be described thus: Cytotoxicity against human GES-1 cells incubated for 48 hrs by MTT assay. In kind it is cell-based. The settings on record: GES1, 48 h. The gist of the method:
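Cells were grown in RPMI-1640 with 10% heat-inactivated FCS at 37 °C under 5% CO₂, seeded at 5 × 10³ per well and left 24 h. Compounds in DMSO were diluted in medium to 0.5% final DMSO; controls received 0.5% DMSO. Exposure was 24–72 h, followed by MTT for 4 h, formazan dissolved in DMSO, and A570. Six wells per sample; IC₅₀ taken at 50% inhibition; ≥3 repeats.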

For data set [3], the system named is BGC-823. Briefly: Cell cycle arrest in human BGC823 cells assessed as accumulation of cells at subG0/G1 phase at 20 uM incubated for 24 hrs by propidium iodide staining based flow cytometry (Rvb= 0.66%). It counts as functional. A digest of the protocol: (§2)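 BGC-823 cells were exposed to 20 µM for 24, 48 or 72 h, or to 10, 20 or 40 µM for 48 h. About 10⁶ cells were harvested and stained with propidium iodide using a cell cycle kit, then analysed by flow cytometry. Percentages were read for sub-G0/G1, G0/G1, S and G2/M. Each experiment was run at least three times; mean ± SD.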

For data set [4], the system named is BGC-823. Briefly: Induction of apoptosis in human BGC823 cells assessed as late apoptotic cell population at 10 uM by annexinV/propidium iodide staining (reference value: 2.1%). In kind it is functional.
Data set [5] has as its system Mus musculus. Briefly: Toxicity in human BGC823 cells xenografted nude mouse assessed as body weight changes at 30 mg/kg, iv treated 3 times on day 1, day 4 and day 7 post tumor implant (reference value: 20.79 +/- 1.29 grams). In kind it is organism-based, BGC-823. More on the design: dose 30 mg/kg, route intravenous. Conditions: in vivo. A digest of the protocol:
as §1

Data set [6] concerns BGC-823. Put plainly: Induction of apoptosis in human BGC823 cells assessed as late apoptotic cell population at 40 uM by annexinV/propidium iodide staining (reference value: 2.1%). It counts as functional.
Data set [7] relates to BGC-823. Put plainly: Induction of apoptosis in human BGC823 cells assessed as late apoptotic cell population at 20 uM by annexinV/propidium iodide staining (reference value: 2.1%). It counts as functional.
Data set [8] has as its system BGC-823. Put plainly: Induction of apoptosis in human BGC823 cells assessed as necrotic damaged cell population at 40 uM by annexinV/propidium iodide staining (reference value: 0.5%. In kind it is functional.
For data set [9], the system named is Mus musculus. Put plainly: Toxicity in human BGC823 cells xenografted nude mouse assessed as body weight changes at 6 mg/kg, iv treated […] on day 1, 4, 7, 10, 13 and day 16 post tumor implant (reference value: 20.12 +/- 1.52 grams). In kind it is organism-based, BGC-823. More on the design: dose 6 mg/kg, route intravenous. The settings on record: in vivo.

The subject of data set [10] is BGC-823. Briefly: Reduction in survivin protein expression in human BGC823 cells at 20 uM incubated for 48 hrs by Western blotting. In kind it is functional. The gist of the method:
(§3)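 BGC-823 cells were treated with 10, 20 or 40 µM for 48 h, detached with trypsin/EDTA, and more than 10⁶ cells were lysed. Protein was quantified by Bradford, and 150–200 µg per lane was run on 12.5% SDS-PAGE and transferred to PVDF. Antibodies: Survivin 1:1000, Bcl-2 1:200, β-actin 1:1000; HRP secondary 1 h; ECL detection. Expression was quantified relative to control.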

Data set [11] has as its system BGC-823. Briefly: Induction of apoptosis in human BGC823 cells assessed as necrotic damaged cell population at 30 uM by annexinV/propidium iodide staining (reference value: 0.5%. It counts as functional.
Data set [12] deals with BGC-823. Put plainly: Induction of apoptosis in human BGC823 cells assessed as early apoptotic cell population at 40 uM by annexinV/propidium iodide staining (reference value: 1.9%). In kind it is functional.
The test system of data set [13] is BGC-823. Put plainly: Cell cycle arrest in human BGC823 cells assessed as accumulation of cells at subG0/G1 phase at 40 uM incubated for 24 to 72 hrs by propidium iodide staining based flow cytometry (Rvb= 0.66%). It counts as functional.
The test system of data set [14] is BGC-823. Briefly: Reduction in survivin protein expression in human BGC823 cells incubated for 48 hrs by Western blotting. In kind it is functional, cell-based. The gist of the method:
as §3

The subject of data set [15] is BGC-823. Put plainly: Induction of apoptosis in human BGC823 cells assessed as late apoptotic cell population at 30 uM by annexinV/propidium iodide staining (reference value: 2.1%). In kind it is functional.
For data set [16], the system named is BGC-823. Briefly: Reduction in survivin protein expression in human BGC823 cells at 40 uM incubated for 48 hrs by Western blotting. It counts as functional. A digest of the protocol: as §3
The test system of data set [17] is BGC-823. Briefly: Induction of apoptosis in human BGC823 cells assessed as increase in caspase 3 activity at 10 uM incubated for 48 hrs relative to untreated control. It counts as functional. The gist of the method:
(§4)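 BGC-823 cells were exposed to 0, 10 or 20 µM for 48 h, detached with trypsin/EDTA and washed in cold PBS. About 10⁶ cells were lysed, and the lysate was incubated 1 h with Ac-DEVD-pNA, with cleavage read at 405 nm. Activity was normalised to Bradford protein and expressed relative to the untreated control. Mean ± SD of three independent experiments.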

Data set [18] relates to BGC-823. Briefly: Induction of apoptosis in human BGC823 cells assessed as necrotic damaged cell population at 20 uM by annexinV/propidium iodide staining (reference value: 0.5%. It counts as functional.
Data set [19] concerns BGC-823. Briefly: Cell cycle arrest in human BGC823 cells assessed as accumulation of cells at subG0/G1 phase at 40 uM incubated by propidium iodide staining based flow cytometry (Rvb= 0.66%). It counts as functional. Conditions: TDE = time-dependent effect. A digest of the protocol: as §2
In data set [20] the test system is BGC-823. Put plainly: Induction of apoptosis in human BGC823 cells assessed as increase in caspase 3 activity at 20 uM incubated for 48 hrs relative to untreated control. In kind it is functional. The gist of the method:
as §4

The subject of data set [21] is BGC-823. Briefly: Induction of apoptosis in human BGC823 cells assessed as induction of DNA fragmentation at 10 to 40 uM incubated for 48 hrs by alkaline comet assay. It counts as functional, cell-based. The gist of the method:
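Alkaline comet assay on about 10⁵ BGC-823 cells after 48 h at 37 °C with 10, 20 or 40 µM. Cells with diffuse fan-like tails and small heads were scored as apoptotic; large defined heads with minimal DNA diffusion were scored as normal.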

For data set [22], the system named is BGC-823. Put plainly: Induction of apoptosis in human BGC823 cells assessed as early apoptotic cell population at 30 uM by annexinV/propidium iodide staining (reference value: 1.9%). In kind it is functional.
Data set [23] has as its system BGC-823. Put plainly: Cell cycle arrest in human BGC823 cells assessed as accumulation of cells at subG0/G1 phase incubated for 24 to 72 hrs by propidium iodide staining based flow cytometry. It counts as functional. A digest of the protocol:
as §2

Data set [24] has as its system BGC-823. Put plainly: Cell cycle arrest in human BGC823 cells assessed as accumulation of cells at subG0/G1 phase at 20 uM incubated for 48 hrs by propidium iodide staining based flow cytometry (Rvb= 0.66%). In kind it is functional. A digest of the protocol:
as §2

As to `CC(=O)O[C@H]1CC[C@]2(C)[C@H]3CC=C4[C@@H]5[C@@H](C)[C@H](C)CC[C@]5(C(=O)OCC(O)CO)CC[C@@]4(C)[C@]3(C)CC[C@H]2C1(C)C` (some centres undefined), the Activity came out at 20.03 g with Mus musculus [1]; 3.71% in the data set on BGC-823 [3]; 2.6% with BGC-823 [4]; 19.29 g with Mus musculus [5]; 89.5% in the data set with BGC-823 [6]; 2.3% in the data set with BGC-823 [7]. In addition, the Activity in the data set on BGC-823 [8] worked out at 2.3%; in the data set with Mus musculus [9] it was 20.09 g; in the data set on BGC-823 [10], 43.1%; in the data set with BGC-823 [11], 6.5%; with BGC-823 [12], 7.4%; with BGC-823 [13], 96.13%. Further, the Activity entry in the data set with BGC-823 [14] is “Dose-dependent effect”; in the data set with BGC-823 [15], 29%; with BGC-823 [16], 53.1%; in the data set on BGC-823 [18], 0.1%; with BGC-823 [19] it was “tde”; in the data set with BGC-823 [21], “Dose-dependent effect”. The values for the Activity with BGC-823 [22], in the data set with BGC-823 [23] and in the data set on BGC-823 [24] were 45.1%, “Dose-dependent effect” and 7.91%, respectively. Moreover, in [2], the IC50 came to 155 µM. The results for the “fold change (FC)” value in the data set on BGC-823 [17] and in the data set with BGC-823 [20] were 2.54 and 3.65, respectively.
